Source: the RNAGym collection of RNA variant scans (doi:10.1038/nmeth.2970)

B1: NELF-E aptamer (parent)
chain: CCCAACGACUGCCGAGCGAGAUUACGCUUGAGCGCCCCACUGAGGAUGCCCACGGGCGAUUGGGGCACGG

Variants of: B1
Test: HiTS-RAP
Settings: with NELF-E (Drosophila)
Summary of the method: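 Kd came from weighted Hill fits to the first binding curve, with intensities normalised to sequencing intensity and averaged per sequence, keeping only fits whose variance was below 1,000,000. That curve was imaged on an Illumina GAIIx flowcell, where sequenced aptamer DNA templates with a T7 promoter and ter site had been transcribed in situ by T7 RNA polymerase and halted by GST-Tus (30 minutes, 37°C). Before each image, clusters equilibrated for 30 minutes at room temperature with NELF-E-mOrange at 0.064 to 1000 nM in HEPES binding buffer.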

Row | Variant | Kd
1 | CCCGACGACUGCCGAGCGAGAUUACUCUUGAGCGCCCCACUGAGGAUGCCCACGGGCGAUUGGGGCACGG [A4G G26U] | 7.06 nM
2 | CCCGACGACUGCCGAGCGAGAUUACACUUGAGCGCCCCACUGAGGAUGCCCACGGGCGAUUGGGGCACGG [A4G G26A] | 4.55 nM
3 | CCCGACGACUGCCGAUCGAGAUUACGCUUGAGCGCCCCACUGAGGAUGCCCACGGGCGAUUGGGGCACGG [A4G G16U] | 6.47 nM
4 | CCCUACGACUGCCGAGCGAGGUUACGCUUGAGCGCCCCACUGAGGAUGCCCACGGGCGAUUGGGGCACGG [A4U A21G] | 5.7 nM
5 | CCCGACGACUGCCGAGCGAGAUUACGCUUGAGCGCCCCACUGAAGAUGCCCACGGGCGAUUGGGGCACGG [A4G G44A] | 54.3 nM
6 | CCCGACGACUGCCGAGCGAGAUUACGCUUGAGCGCCCCACUGAUGAUGCCCACGGGCGAUUGGGGCACGG [A4G G44U] | 7.66 nM
7 | CCCGACGACUGCCGAGCGAGAUUACGCUUAAGCGCCCCACUGAGGAUGCCCACGGGCGAUUGGGGCACGG [A4G G30A] | 4.89 nM
8 | CCCGACGACUGCCGAGCGAGAUUACGCUUUAGCGCCCCACUGAGGAUGCCCACGGGCGAUUGGGGCACGG [A4G G30U] | 5.76 nM
9 | CCCGACGACAGCCGAGCGAGAUUACGCUUGAGCGCCCCACUGAGGAUGCCCACGGGCGAUUGGGGCACGG [A4G U10A] | 5.89 nM
10 | CCCGACGACCGCCGAGCGAGAUUACGCUUGAGCGCCCCACUGAGGAUGCCCACGGGCGAUUGGGGCACGG [A4G U10C] | 5.06 nM
11 | CCCGACGACGGCCGAGCGAGAUUACGCUUGAGCGCCCCACUGAGGAUGCCCACGGGCGAUUGGGGCACGG [A4G U10G] | 5.09 nM
12 | CCCGACGACUGCCGAGCGAGAUUACGCUUGAGCGCCCCACUGAGGAUGCCCACGGGCUAUUGGGGCACGG [A4G G58U] | 13.2 nM
13 | CCCGACGACUGCCGAGCGAGAUUACGCUUGAGCGCCCCACUGAGGAUGCCCACGCGCGAUUGGGGCACGG [A4G G55C] | 8.07 nM
14 | CCCGACGACUGCCGAGCGAGAUUACGCUUGAGCGCCCCACUGAGGAUGCCCACGUGCGAUUGGGGCACGG [A4G G55U] | 7.68 nM
15 | CCCGACGACUGCCGAGCGAGAUUACGCUUGAGCGCCCCACUGAGGAUGCCCACGAGCGAUUGGGGCACGG [A4G G55A] | 8.61 nM
16 | CCCGACGACUGCCGAGCGAGAUUACGCUUGAGCGCCCCACUGAGUAUGCCCACGGGCGAUUGGGGCACGG [A4G G45U] | 8.32 nM
17 | CCCGACGACUGCCGAGCGAGAUUACGCUUGAGCGCCCCACUGAGAAUGCCCACGGGCGAUUGGGGCACGG [A4G G45A] | 85.6 nM
18 | CCCGACGACUGCCGAGCAAGAUUACGCUUGAGCGCCCCACUGAGGAUGCCCACGGGCGAUUGGGGCACGG [A4G G18A] | 5.38 nM
19 | CCCGACGACUGCCGAGCUAGAUUACGCUUGAGCGCCCCACUGAGGAUGCCCACGGGCGAUUGGGGCACGG [A4G G18U] | 5.96 nM
20 | CCCUACGGCUGCCGAGCGAGAUUACGCUUGAGCGCCCCACUGAGGAUGCCCACGGGCGAUUGGGGCACGG [A4U A8G] | 6.19 nM

Row | Variant | Kd
21 | CCCUACGUCUGCCGAGCGAGAUUACGCUUGAGCGCCCCACUGAGGAUGCCCACGGGCGAUUGGGGCACGG [A4U A8U] | 6.22 nM
22 | CCCUACGACUGCCGAGCGUGAUUACGCUUGAGCGCCCCACUGAGGAUGCCCACGGGCGAUUGGGGCACGG [A4U A19U] | 5.66 nM
23 | CCCUACGACUGCCGAGCGGGAUUACGCUUGAGCGCCCCACUGAGGAUGCCCACGGGCGAUUGGGGCACGG [A4U A19G] | 6.92 nM
24 | CCCUACGACUGCCGGGCGAGAUUACGCUUGAGCGCCCCACUGAGGAUGCCCACGGGCGAUUGGGGCACGG [A4U A15G] | 5.02 nM
25 | CCCUACGACUGCCGUGCGAGAUUACGCUUGAGCGCCCCACUGAGGAUGCCCACGGGCGAUUGGGGCACGG [A4U A15U] | 6.22 nM
26 | CCCGACGACUGCCGAGCGAGAUUACGCUUGAGCGCCCCACUGAGGAUGCCCACGGGCGAUCGGGGCACGG [A4G U61C] | 66.2 nM
27 | CCCGACGACUGCCGAGCGAGAUUACGCUUGAGCGCCCCACUGAGGAUGCCCACGGGCGAUAGGGGCACGG [A4G U61A] | 37.8 nM
28 | CCCGACGACUGCCGAGCGAGAUUACGCUUGAGCGCCCCACUGAGGAUGCCCACGGGCGAUGGGGGCACGG [A4G U61G] | 9.81 nM
29 | CCCGACGACUGCCGAGCGAGAUGACGCUUGAGCGCCCCACUGAGGAUGCCCACGGGCGAUUGGGGCACGG [A4G U23G] | 5.42 nM
30 | CCCGACGACUGCCGAGCGAGAUCACGCUUGAGCGCCCCACUGAGGAUGCCCACGGGCGAUUGGGGCACGG [A4G U23C] | 4.96 nM
31 | CCCGACGACUGCCGAGCGAGAUAACGCUUGAGCGCCCCACUGAGGAUGCCCACGGGCGAUUGGGGCACGG [A4G U23A] | 5.89 nM
32 | CCCGACGACUGCCGAGCGAGAUUACGCUUGAGCGCCCCACUGAGGAUGCCCACGGGCGAUUGAGGCACGG [A4G G63A] | 15.1 nM
33 | CCCGACGACUGCCGAGCGAGAUUACGCUUGAGCGCCCCACUGAGGAUGCCCACGGGCGAUUGCGGCACGG [A4G G63C] | 28.6 nM
34 | CCCGACGACUGCCGAGCGAGAUUACGCUUGAGCGCCCCACUGAGGAUGCCCACGGGCGAUUGUGGCACGG [A4G G63U] | 11.1 nM
35 | CCCGACGACUGCCGAGCGAGAUUACGCUUGAUCGCCCCACUGAGGAUGCCCACGGGCGAUUGGGGCACGG [A4G G32U] | 5.95 nM
36 | CCCGACGACUGCCGAGCGAGAUUACGCUUGAACGCCCCACUGAGGAUGCCCACGGGCGAUUGGGGCACGG [A4G G32A] | 5.33 nM
37 | CCCGACGACUGCCGAGCGAGAUUACGCUAGAGCGCCCCACUGAGGAUGCCCACGGGCGAUUGGGGCACGG [A4G U29A] | 5.44 nM
38 | CCCGACGACUGCCGAGCGAGAUUACGCUCGAGCGCCCCACUGAGGAUGCCCACGGGCGAUUGGGGCACGG [A4G U29C] | 6.03 nM
39 | CCCGACGACUGCCGAGCGAGAUUACGCUGGAGCGCCCCACUGAGGAUGCCCACGGGCGAUUGGGGCACGG [A4G U29G] | 5.5 nM
